This note sets out measurements from PubChem BioAssay AID588682 (Southern Research Specialized Biocontainment Screening …, 2011).

Unmarked numbers belong to inactive results.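 How the source made its calls: active means inhibition of 30% or more at any tested concentration; inactive means the rest.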

This experiment concerns M17 leucyl aminopeptidase (Plasmodium falciparum 3D7). Kind of experiment: PfM17LAP leucine aminopeptidase inhibitors, dose response, counter-screen for PfM1AAP inhibitor project, biochemical, QFRET (AID 588682). The settings on record: recombinant PfM17LAP, H-Leu-NHMec fluorogenic cleavage; series mostly up to 100 µM; inhibition: at the top concentration. The method, boiled down: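 Material: recombinant Plasmodium falciparum M17 leucine aminopeptidase (rPFM17LAP). Amount: 5 µg/mL rPFM17LAP enzyme. Medium: Tris pH 7.5 plus 2 mM CoCl2. Doses: compound dose series from 100 to 0.2 µM. Incubation: 90 min, room temperature. Signal: fluorescence 370/460 nm. Evaluation: % enzyme inhibition. Control set: background wells lacking enzyme. Repeats: triplicate.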
Background: The purpose of a counterscreen is to sort out artefacts and off-target activity.
In the case of `CC[C@H](C)[C@H](NC(=O)c1ccc([N+](=O)[O-])cc1)C(=O)NCc1ccc(F)cc1`, the inhibition (usually the relative decrease from the control value, in per cent) was 5.3%. Next, `O=C(NCc1ccc2c(c1)OCO2)C1CCN(S(=O)(=O)c2ccc(-c3cccc(F)c3)s2)CC1`: -2.68%; `CC[C@H](C)[C@H](NS(=O)(=O)c1cccs1)C(=O)NCc1ccc(F)cc1`: 16%; `CC[C@H](C)[C@H](NS(=O)(=O)c1ccc(Br)s1)C(=O)NCc1ccc(F)cc1`: 28.7%. Then `COc1cccc(-c2ccc(S(=O)(=O)N3CCC(C(=O)NCc4ccc5c(c4)OCO5)CC3)s2)c1`, with 9.87%; and `CN(C)c1ccc(CNC(=O)C2CCN(S(=O)(=O)c3ccc(Br)s3)CC2)cc1`, with -16.8%; and `CC[C@H](C)[C@H](NC(=O)c1ccc([N+](=O)[O-])cc1)C(=O)NCc1ccc(C(F)(F)F)cc1`, with 1.14%. Then `O=C(NCc1ccc2c(c1)OCO2)C1CCN(S(=O)(=O)c2ccc(-c3ccc(F)cc3)s2)CC1`, with 5.56%; and `O=C(NCc1ccc2c(c1)OCO2)C1CCN(S(=O)(=O)c2ccc(-c3cncc4ccccc34)s2)CC1`, with 10.1%. Turning to `CC[C@H](C)[C@H](NS(=O)(=O)c1ccc(Br)s1)C(=O)NCc1ccc(C(F)(F)F)cc1`, the “inhibition” value is 12.8%. Then `CC[C@H](C)[C@H](NC(=O)c1ccc([N+](=O)[O-])cc1)C(=O)NCc1ccccc1`, with 0.01%; and `CC[C@H](C)[C@H](NC(=O)c1ccc(C(C)(C)C)cc1)C(=O)NCc1ccc(C(F)(F)F)cc1`, with 2.66%. Regarding `CC[C@H](C)[C@H](NS(=O)(=O)c1ccc(Br)s1)C(=O)O`, the “inhibition” value was 13.1%. With `CC(=O)Nc1cccc(-c2ccc(S(=O)(=O)N3CCC(C(=O)NCc4ccc5c(c4)OCO5)CC3)s2)c1`, the “inhibition” value is -15.5%.

Consider `O=C(NCc1ccc2c(c1)OCO2)C1CCN(S(=O)(=O)c2ccc(-c3ccccc3)s2)CC1`, for which the “inhibition” value is -13.1%. Then `COc1ccc(-c2ccc(S(=O)(=O)N3CCC(C(=O)NCc4ccc5c(c4)OCO5)CC3)s2)cc1`, with -148%. Next, `CC(C)(C)c1ccc(-c2ccc(S(=O)(=O)N3CCC(C(=O)NCc4ccc5c(c4)OCO5)CC3)s2)cc1`: 3.33%.
